Laboratory results taken from publication PMC10925991 (Heliyon, 2024).

Assays:
[1] = test system: MCF-7 breast adenocarcinoma cells; assay: MTT anti-proliferative assay, MCF-7; format: cell-based; details: Homo sapiens, MCF7, 48 h, read-out: IC50 (μM) ± SD MCF-7
[2] = test system: RPE-1 human normal Retina pigmented epithelium cells; assay: MTT anti-proliferative assay, RPE-1; format: cell-based; details: RPE-1, 48 h, read-out: IC50 (μM) ± SD RPE-1
Summary of the method: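 RPE-1 cells were grown at 37 °C (5% CO₂, humidified) in RPMI-1640 with 10% heat-inactivated FBS and 100 U/mL penicillin/streptomycin. After 24 h, the medium was changed to serum-free, and serial dilutions of test compound in DMSO were added for 48 h. MTT solution (2.5 mg/mL) was then added for 4 h, formazan was dissolved in DMSO, and A590 was read. Triplicates were repeated on three days. % cytotoxicity = (1 − As/Ab) × 100, from which IC50 was derived.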

| SMILES | IC50 [1] | IC50 [2] |
| --- | --- | --- |
| O=c1c2ccccc2[nH]c2nc3nc(-c4ccccc4)cc(-c4ccc5ccccc5n4)c3c(=O)n12 [Compound 9, 2-phenyl-4-(quinolin-2-yl)-5H-pyrido [2′,3':4,5] pyrimido [2,1-b] quinazoline-5,7(12H)-dione] | 8.1 ± 2.1 µM | 21.2 ± 1.1 µM |
| NNc1nc(NN)c2c(-c3ccc4ccccc4n3)cc(-c3ccccc3)nc2n1 [Compound 11, 2,4-dihydrazinyl-7-phenyl-5-(quinolin-2-yl) pyrido [2,3-d] pyrimidine] | 29.5 ± 1.5 µM | 40.1 ± 1.6 µM |
| O=c1c2ccccc2nc2n1c1nc(-c3ccccc3)cc(-c3ccc4ccccc4n3)c1c1nc3ccccc3c(=O)n12 [Compound 16, 8-phenyl-6-(quinolin-2-yl)-11H,18H-pyrido [3′,2':5,6] pyrimido [2,1-b:4,3-b'] diquinazoline-11,18-dione] | 6.2 ± 1.3 µM | 17.5 ± 1.8 µM |
| COc1cccc2c1C(=O)c1c(O)c3c(c(O)c1C2=O)C[C@@](O)(C(=O)CO)C[C@@H]3O[C@H]1C[C@H](N)[C@H](O)[C@H](C)O1 [Doxorubicin, reference compound] | 10.5 ± 2.2 µM | 30.1 ± 3.1 µM |
| O=c1[nH]c(N2CCOCC2)nc2nc(-c3ccccc3)cc(-c3ccc4ccccc4n3)c12 [Compound 7b, 2-morpholino-7-phenyl-5-(quinolin-2-yl) pyrido [2,3-d] pyrimidin-4(3H)-one] | 32.5 ± 1.3 µM | 43.5 ± 1.5 µM |
| CNC(=O)c1cc(Oc2ccc(NC(=O)Nc3ccc(Cl)c(C(F)(F)F)c3)cc2)ccn1 [Sorafenib, reference compound] | 31 µM | – |
| CSc1nc2nc(-c3ccccc3)cc(-c3ccc4ccccc4n3)c2c(=O)[nH]1 [Compound 2, 2-(methylthio)-7-phenyl-5-(quinolin-2-yl) pyrido [2,3-d] pyrimidin-4(3H)-one] | 43.2 ± 2.2 µM | 52.6 ± 1.9 µM |
| O=C(O)c1ccccc1Nc1nc2nc(-c3ccccc3)cc(-c3ccc4ccccc4n3)c2c(=O)[nH]1 [Compound 8, 2-((4-oxo-7-phenyl-5-(quinolin-2-yl)-3,4-dihydropyrido[2,3-d]pyrimidin-2-yl)amino) benzoic acid] | 35.4 ± 1.1 µM | 45.2 ± 1.5 µM |
| O=C(O)c1ccccc1Nc1nc(Nc2ccccc2C(=O)O)c2c(-c3ccc4ccccc4n3)cc(-c3ccccc3)nc2n1 [Compound 15, 2,2'-((7-phenyl-5-(quinolin-2-yl)pyrido [2,3-d]pyrimidine-2,4-diyl)bis(azanediyl)) dibenzoic acid] | 27.1 ± 1.2 µM | 38.2 ± 1.1 µM |
| CS(=O)(=O)c1nc2nc(-c3ccccc3)cc(-c3ccc4ccccc4n3)c2c(=O)[nH]1 [Compound 6, 2-(methylsulfonyl)-7-phenyl-5-(quinolin-2-yl) pyrido [2,3-d] pyrimidin-4(3H)-one] | 37.8 ± 1.4 µM | 47.3 ± 1.7 µM |
| O=c1c2c(-c3ccc4ccccc4n3)cc(-c3ccccc3)nc2nc2n(-c3ccccc3)nc(-c3ccccc3)n12 [Compound 5a, 1,3,8-triphenyl-6-(quinolin-2-yl) pyrido [2,3-d] [1,2,4] triazolo[4,3-a] pyrimidin-5(1H)-one] | 15.1 ± 2.3 µM | 26.4 ± 1.4 µM |
| O=c1[nH]c(N2CCNCC2)nc2nc(-c3ccccc3)cc(-c3ccc4ccccc4n3)c12 [Compound 7a, 7-phenyl-2-(piperazin-1-yl)-5-(quinolin-2-yl) pyrido [2,3-d] pyrimidin-4(3H)-one] | 31.2 ± 1.8 µM | 42.1 ± 1.9 µM |
| CS(=O)(=O)CCNCc1ccc(-c2ccc3ncnc(Nc4ccc(OCc5cccc(F)c5)c(Cl)c4)c3c2)o1 [lapatinib, reference compound] | 136 µM | – |
| O=c1[nH]c(=S)[nH]c2nc(-c3ccccc3)cc(-c3ccc4ccccc4n3)c12 [Compound 1, 7-phenyl-5-(quinolin-2-yl)-2-thioxo-2,3-dihydropyrido[2,3-d] pyrimidin-4(1H)-one] | 45.5 ± 2.5 µM | 54.2 ± 2.3 µM |
| CSc1nc(Cl)c2c(-c3ccc4ccccc4n3)cc(-c3ccccc3)nc2n1 [Compound 10, 4-chloro-2-(methylthio)-7-phenyl-5-(quinolin-2-yl) pyrido[2,3-d] pyrimidine] | 40.1 ± 2.3 µM | 50.4 ± 1.8 µM |

Further lines, with some results ahead:

| IC50 [1] | SMILES | IC50 [2] |
| --- | --- | --- |
| 19.2 ± 1.5 µM | c1ccc(-c2cc(-c3ccc4ccccc4n3)c3c(N4CCOCC4)nc(N4CCOCC4)nc3n2)cc1 [Compound 14b, 4,4'-(7-phenyl-5-(quinolin-2-yl)pyrido [2,3-d]pyrimidine-2,4-diyl) dimorpholine] | 29.3 ± 1.1 µM |
| 23.9 ± 2.1 µM | c1ccc(Nc2nc(Nc3ccccc3)c3c(-c4ccc5ccccc5n4)cc(-c4ccccc4)nc3n2)cc1 [Compound 13a, N^2, N^4,7-triphenyl-5-(quinolin-2-yl) pyrido [2,3-d] pyrimidine-2,4-diamine] | 34.7 ± 1.3 µM |
| 22.5 ± 2.3 µM | COc1ccc(Nc2nc(Nc3ccc(OC)cc3)c3c(-c4ccc5ccccc5n4)cc(-c4ccccc4)nc3n2)cc1 [Compound 13c, N^2, N^4-bis(4-methoxyphenyl)-7-phenyl-5-(quinolin-2-yl) pyrido [2,3-d] pyrimidine-2,4-diamine] | 33.2 ± 1.4 µM |
| 21.8 ± 2.2 µM | Clc1ccc(Nc2nc(Nc3ccc(Cl)cc3)c3c(-c4ccc5ccccc5n4)cc(-c4ccccc4)nc3n2)cc1 [Compound 13b, N^2, N^4-bis(4-chlorophenyl)-7-phenyl-5-(quinolin-2-yl) pyrido [2,3-d] pyrimidine-2,4-diamine] | 32.4 ± 1.7 µM |
| 18.7 ± 1.9 µM | c1ccc(-c2cc(-c3ccc4ccccc4n3)c3c(N4CCNCC4)nc(N4CCNCC4)nc3n2)cc1 [Compound 14a, 7-phenyl-2,4-di (piperazin-1-yl)-5-(quinolin-2-yl) pyrido [2,3-d] pyrimidine] | 28.1 ± 1.6 µM |
